Data: ChEMBL document CHEMBL1121423, “2,4-Dihydro-6-phenyl-1H-s-triazolo[4,3-a][1,4]benzoidiazepin-1-ones with antianxiety and antidepressant activity” (1980)

Experiments:
Type in all cases: functional
Mus musculus [1] = species on record: Mus musculus; experiment: Effect on the antagonism of bicuculline-induced tonic-extensor convulsions (B)
Method in brief: (§1)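 Male albino CF-1 mice, 18-22 g. Compounds were dissolved or suspended in 0.25% aqueous methylcellulose and given intraperitoneally to groups of four or six mice per dose, at multiple dose levels. ED50 was calculated by the Spearman-Karber method.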

Mus musculus [2] = species on record: Mus musculus; experiment: Effect on the antagonism of nicotine-induced tonic-extensor convulsions (TE) in mice; method in brief: as §1
Mus musculus [3] = species on record: Mus musculus; experiment: Effect of test compound on the potentiation of apomorphine-induced gnawing (AG) in aggregated mice; method in brief: as §1
Mus musculus [4] = species on record: Mus musculus; experiment: Effect on the antagonism of oxotremorine-induced hypothermia (OX); method in brief: as §1
Mus musculus [5] = species on record: Mus musculus; experiment: Effect on the antagonism of pentylenetetrazole-induced clonic convulsions (P)
Mus musculus [6] = species on record: Mus musculus; experiment: Effect on the potentiation of yohimbine-induced toxicity (Y) in aggregated mice; method in brief: as §1
Mus musculus [7] = species on record: Mus musculus; experiment: Effect on the potentiation of gamma-butyrolactone-induced sleep (gamma-B); method in brief: as §1
Mus musculus [8] = species on record: Mus musculus; experiment: Effect on the antagonism of nicotine-induced death (D); method in brief: as §1
Mus musculus [9] = species on record: Mus musculus; experiment: Effect on the prolongation of hypoxic survival time (HS); method in brief: as §1

SMILES	ED50 (Mus musculus [1]; Mus musculus, read-out: ED50)	ED50 (Mus musculus [2]; Mus musculus, read-out: ED50)	ED50 (Mus musculus [3])	ED50 (Mus musculus [4])	ED50 (Mus musculus [5])	ED50 (Mus musculus [6])	ED50 (Mus musculus [7])	ED50 (Mus musculus [8]; Mus musculus, read-out: ED50)	ED50 (Mus musculus [9])	ED50 (Mus musculus [1])	ED50 (Mus musculus [2])	ED50 (Mus musculus [8])
CCN(CC)CCCn1nc2n(c1=O)-c1ccc(Cl)cc1C(c1ccccc1Cl)=NC2	> 50 mg/kg	1.1 mg/kg	> 50 mg/kg	> 25 mg/kg	8.8 mg/kg	> 50 mg/kg	5.3 mg/kg	1.3 mg/kg	10 mg/kg	–	–	–
CN1C(=O)CN=C(c2ccccc2)c2cc(Cl)ccc21 [DIAZEPAM]	2.6 mg/kg	0.28 mg/kg	> 50 mg/kg	> 50 mg/kg	0.1 mg/kg	> 50 mg/kg	0.035 mg/kg	0.28 mg/kg	0.2 mg/kg	–	–	–
CN1CCN(CCn2nc3n(c2=O)-c2ccc(Cl)cc2C(c2ccccc2)=NC3)CC1	17.7 mg/kg	8 mg/kg	> 50 mg/kg	14.9 mg/kg	8.8 mg/kg	> 50 mg/kg	5.3 mg/kg	8 mg/kg	10.5 mg/kg	–	–	–
CN(C)CCCn1nc2n(c1=O)-c1ccc(Cl)cc1C(c1ccccc1)=NC2	40 mg/kg	3.6 mg/kg	> 50 mg/kg	> 50 mg/kg	32 mg/kg	> 50 mg/kg	10 mg/kg	3.6 mg/kg	> 50 mg/kg	–	–	–
Cn1nc2n(c1=O)-c1ccc(Cl)cc1C(c1ccccc1Cl)=NC2	–	0.002 mg/kg	–	–	0.14 mg/kg	–	–	0.002 mg/kg	2.2 mg/kg	–	–	–
O=c1n(CCCN2CCN(c3ccccc3)CC2)nc2n1-c1ccc(Cl)cc1C(c1ccccc1Cl)=NC2	> 50 mg/kg	40 mg/kg	> 50 mg/kg	> 50 mg/kg	> 50 mg/kg	> 50 mg/kg	> 50 mg/kg	40 mg/kg	> 50 mg/kg	–	–	–
CCN(CC)CCn1nc2n(c1=O)-c1ccc(Cl)cc1C(c1ccccc1)=NC2	10 mg/kg	1.3 mg/kg	> 50 mg/kg	> 50 mg/kg	4 mg/kg	> 50 mg/kg	1 mg/kg	1.3 mg/kg	> 50 mg/kg	–	–	–
CN(C)CCCn1nc2n(c1=O)-c1ccc(Cl)cc1C(c1ccccc1Cl)=NC2	14.9 mg/kg	0.9 mg/kg	7.4 mg/kg	> 50 mg/kg	6.3 mg/kg	> 50 mg/kg	2.2 mg/kg	1.1 mg/kg	> 50 mg/kg	–	–	–
O=c1n(CCCN2CCN(CCO)CC2)nc2n1-c1ccc(Cl)cc1C(c1ccccc1Cl)=NC2	12.5 mg/kg	0.5 mg/kg	> 30 mg/kg	> 25 mg/kg	6.3 mg/kg	> 25 mg/kg	2 mg/kg	0.56 mg/kg	20 mg/kg	–	–	–
Cn1nc2n(c1=O)-c1ccc(Cl)cc1C(c1ccccc1)=NC2	3 mg/kg	0.63 mg/kg	> 50 mg/kg	> 50 mg/kg	2.5 mg/kg	> 50 mg/kg	–	0.63 mg/kg	–	2 mg/kg	1 mg/kg	1.1 mg/kg
CN1CCN(CCCn2nc3n(c2=O)-c2ccc(Cl)cc2C(c2ccccc2Cl)=NC3)CC1	> 25 mg/kg	0.4 mg/kg	> 25 mg/kg	25 mg/kg	3.7 mg/kg	25 mg/kg	3.7 mg/kg	0.5 mg/kg	> 30 mg/kg	–	–	–
